Screening data (PubChem BioAssay)
Only some compounds are listed: those with a hit (about 4.9% of all), similar ones and a draw of the others.
FLuc inh counter = firefly luciferase enzyme inhibitors, primary screen, artefact control for luciferase-based inhibitor screens, biochemical, luminescence, ATPLite; 10 min; 1.5% of 200,000 active; AID 1006, 2008; Luciferin 4-monooxygenase (Photinus pyralis), P08659; inhibition, % at 10 µM;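 active = inhibition above about 50% when tested at 10 µM, limit read from the data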
Target sequence (P08659 whole entry, looked up): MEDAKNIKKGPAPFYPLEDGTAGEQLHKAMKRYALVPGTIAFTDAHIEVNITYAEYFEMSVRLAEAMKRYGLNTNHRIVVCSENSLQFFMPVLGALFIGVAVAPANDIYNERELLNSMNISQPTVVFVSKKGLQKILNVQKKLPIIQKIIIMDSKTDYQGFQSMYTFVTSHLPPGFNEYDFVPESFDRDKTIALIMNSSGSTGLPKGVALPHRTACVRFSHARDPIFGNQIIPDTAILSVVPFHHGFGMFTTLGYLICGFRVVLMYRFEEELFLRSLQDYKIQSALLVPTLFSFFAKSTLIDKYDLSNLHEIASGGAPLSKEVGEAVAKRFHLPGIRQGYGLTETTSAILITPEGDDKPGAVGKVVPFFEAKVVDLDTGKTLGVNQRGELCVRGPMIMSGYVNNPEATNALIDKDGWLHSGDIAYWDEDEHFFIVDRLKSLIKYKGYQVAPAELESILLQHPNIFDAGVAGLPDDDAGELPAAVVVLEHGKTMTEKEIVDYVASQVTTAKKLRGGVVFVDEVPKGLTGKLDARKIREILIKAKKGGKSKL
STAT1 activator = STAT1 signaling activators, primary screen, cell-based, HTS, luciferase reporter; NIH 3T3 STAT1-luciferase reporter, IFN-gamma, luminescence; 100% = IFN-gamma alone, no compound; activation (% of control), % at 5.5 µM; 2.6% of 200,000 active;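 active = activation above the screen-wide mean activation plus 3 SD, cut at about 130% in these data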;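 also: raw ratio to IFN-gamma control signal so 100% means no change and 0% no light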
STAT3 blocker = IL-6 driven STAT3 reporter inhibitors, primary screen, U3A cells, luciferase, luminescence, MLSCN library. IL-6 STAT3-luciferase reporter; host cell line lacks STAT1. inhibition, % at 5.5 µM. 0.89% of 190,000 active. AID 862, 2007;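 active = inhibition above the mean inhibition across all screened compounds plus 3 SD, cut at about 44% in these data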;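 also: 0% = DMSO only wells and 100% = 100 µM nifuroxazide control wells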
FLuc stim CS = FLuc activators, initial screening, artefact control for FLuc-dependent activation tests, biochemical, ATPlite luminescence; 200,000 tested, under 10 active; activation factor at 10 µM; AID 1027, 2008; Luciferin 4-monooxygenase (Photinus pyralis), P08659; ATPlite luciferase biochemical, 10 min; 0 = ATP-free wells, 1 = DMSO control;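 active = luciferase activation factor, scaled between plate controls, of at least 2 with compound at 10 µM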
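assay system = Luciferase/luciferin detection reagent, cell-free biochemical luciferase assay | also added = ATP substrate | times = 10 min post-reagent at room temperature | measured by = luminescence from luciferase reaction | measure = luciferase activation, seen as luminescence increase over controls | benchmarks = low control with PBS replacing ATP, high control enzyme plus ATP without compound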
STAT1 inh = STAT1 signaling inhibitors, primary screen, cell-based, HTS, luciferase reporter; NIH 3T3 STAT1-luciferase reporter, IFN-gamma, luminescence; inhibition, % at 5.5 µM; 0.35% of 200,000 active; AID 920, 2007;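 active = inhibition above a set limit, the mean inhibition across all tested compounds plus 3 SD, cut at about 34% in these data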;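 also: 0% = IFN-gamma with DMSO and 100% = IFN-gamma with 300 µM nifuroxazide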
STAT3 activator = IL-6 driven STAT3 reporter potentiators, primary screen, U3A cells, luciferase, luminescence, MLSCN library; IL-6 STAT3-luciferase reporter; 100% = signal with IL-6 EC80 alone; activation (% of control), % at 5.6 µM; AID 871, 2007; 0.91% of 190,000 active;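 active = activation above the screen-wide mean of compound activation plus 3 SD, cut at about 130% in these data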;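 also: 0% = background luminescence of wells with medium and substrate only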
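System – human U3A cells carrying STAT3-luciferase construct · Probe or stimulus – Interleukin-6, 33 ng/mL · Schedule – compound 1 h, then IL-6 6 h at 37 °C · Signal – luminescence from STAT3-driven luciferase reporter · Evaluation – percent of IL-6-only median luminescence · Benchmarks – IL-6-only high control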
* hit, by the source's call; . = not tested or not shown.

SMILES	FLuc inh counter	STAT1 activator	STAT3 blocker	FLuc stim CS	STAT1 inh	STAT3 activator
CN(CC(=O)Nc1nc2ccccc2s1)S(=O)(=O)c1ccc(Br)cc1	-8.0	106.6	-40.1	1.1	-9.8	133.6*
O=C1C(=O)N(Cc2ccccc2)C(=O)N1CCN1C(=O)c2ccccc2C1=O	-2.5	89.9	0.1	1	10.6	104.2
Cc1ccc(C(=O)c2cc3ccccc3o2)cc1[N+](=O)[O-]	0.9	139.1*	15.7	1	-44.1	91.8
COc1ccc([N+](=O)[O-])cc1NC(=O)C(C)Sc1nc(C)c(C)c(C)n1 (stereo not given)	-3.7	100.2	4.0	1	-0.8	97.7
O=C(N/N=C/c1cccs1)c1ccccn1	51.1*	120.9	5.9	0.5	-23.3	101.6
COc1cccc(-c2nc(-c3ccccc3)no2)c1	45.8	149.5*	-12.4	0.5	-42.8	113.1
CCOC(=O)c1sc(N2N=C(C)/C(=C\c3ccc(OCC(=O)OC)cc3)C2=O)nc1C	-4.6	102.3	1.9	1	-2.5	101.4
COc1ccc(C(=O)C[n+]2cn(C(F)F)c3ccccc32)c(F)c1	-1.0	129.7*	-4.8	1	-35.0	110.0
Cc1cc(C(=O)Nn2cnc3ccccc3c2=O)ccc1[N+](=O)[O-]	-5.0	102.8	7.7	1.1	-5.3	98.1
CCCC(=O)Nc1nc2ccc(OCC)cc2s1	15.4	149.6*	4.3	0.8	-55.4	100.8
Cc1ccc(S(=O)(=O)c2c(C)nn(C(C)(C)C)c2OC(=O)c2ccco2)cc1	2.8	137.8*	-20.5	1	-40.8	122.2
O=C(Cn1c(CO)nc2ccccc21)NC1CCCCCC1	-4.7	96.5	7.0	1	3.6	98.0
Nn1c(SCc2ccccc2)nnc1-c1ccccn1	-1.1	131.1*	-5.3	1	-34.1	108.9
COc1ccc(C(=O)Nc2nc(C)c(C(=O)N(C)C)s2)cc1OC	18.0	101.8	-2.5	0.8	-2.0	105.7
COc1ccc(OCC(=O)N/N=C/c2ccc(N(C)C)cc2)cc1	62.8*	103.6	-0.4	0.4	-4.8	112.0
Cc1c(-c2ccccc2)oc2c(C(=O)N3CCN(c4ccc([N+](=O)[O-])cc4)CC3)cccc2c1=O	-3.6	100.3	-2.7	1	-0.3	101.8
CCOc1ccc(-c2nnn(CC(=O)NCc3ccccc3)n2)cc1	1.9	100.0	-6.9	1	-1.5	106.9
O=C(CCCN1C(=O)c2cccc3cccc(c23)C1=O)NC1CCS(=O)(=O)C1 (stereo not given)	-5.6	103.8	6.6	1.1	-4.5	99.1
CC(Nc1cccc(F)c1)C(=O)Nc1ccc(S(N)(=O)=O)cc1 (stereo not given)	-7.6	97.7	2.4	1.1	2.1	101.3
COC(=O)c1cc2c(=O)n3ccccc3nc2n(C(C)C)c1=N	.	103.7	-38.6	.	-4.0	136.0*
CCS(=O)(=O)Nc1ccc(C2=NN(C(=O)c3ccco3)C(c3cccc(F)c3)C2)cc1 (stereo not given)	-5.4	41.1	17.4	1.1	63.1*	90.1
Cc1cc(C(=O)CSc2ccc3c(c2)OCCO3)c(C)n1C1CC1	12.8	133.4*	0.1	0.9	-37.8	103.4
Clc1ccc(OCc2cn3ccccc3n2)c2ncccc12	22.3	144.7*	1.9	0.8	-50.4	102.3
Nc1c(C(=O)c2ccc(Cl)cc2)sc2nc3c(cc12)CCC3	1.3	113.2	-5.3	1	-15.1	104.6
C1=Nc2ccccc2CN1c1ccccc1	13.3	130.2*	-11.7	0.9	-34.0	110.3
SMILES	FLuc inh counter	STAT1 activator	STAT3 blocker	FLuc stim CS	STAT1 inh	STAT3 activator
CN1CCN(c2ccc(C(=O)c3ccc(F)cc3)cc2)CC1	13.9	135.8*	-4.7	0.9	-39.3	111.9
Cc1cccc(C2c3[nH]c4ccccc4c3CCN2C(=O)CN2CCOC2=O)n1 (stereo not given)	-4.2	93.4	-37.4	1	5.3	134.1*
O=C(CCS(=O)(=O)c1cccs1)NC1CCCCCC1	-1.7	130.4*	-9.4	1	-33.6	110.0
C/C(=N\NC(=O)c1ccccc1)c1ccccc1Br	3.0	116.5	-8.1	1	-18.5	104.5
NC(=O)Cc1nc(-c2ccc(Br)cc2)cs1	1.5	103.1	3.5	1	-3.4	99.2
CCOC(=O)c1[nH]c2ccc(OC)cc2c1NC(=O)/C=C/c1ccc2c(c1)OCO2	-0.9	101.6	-11.7	1	-1.8	107.4
CC(C)c1ccc(NC(=O)C(=O)C2C(=O)Nc3ccccc32)cc1 (stereo not given)	52.5*	103.9	-3.7	0.5	-5.6	107.8
CN(C)/C=C/C(=O)c1cc(F)cc(C(F)(F)F)c1	-5.1	103.2	-1.3	1.1	-3.6	102.6
CCN(CC)CCn1nc2c3c(cccc3c1=O)-c1ccccc1-2	5.9	230.0*	-42.6	0.9	-146.8	134.5*
Cc1cccc(/C(N)=N/OC(=O)CCC2CCCCC2)c1	53.5*	112.3	6.5	0.5	-13.4	101.8
O=Cc1ccc(-c2cc(Cl)ccc2Cl)[nH]1	-1.7	99.8	0.2	1	-1.2	103.9
Cn1cc(C(=O)Nc2ccc(Cl)cc2)c(C(F)(F)F)n1	-8.9	90.9	4.3	1.1	9.6	98.1
CCOC(=O)CN1C(=O)CCSc2ccc(Cl)cc21	-5.6	95.5	-1.4	1.1	2.1	105.2
O=C(Nc1cccc([N+](=O)[O-])c1)Nc1cccc([N+](=O)[O-])c1	-1.3	91.1	27.6	1	11.1	80.2
CC1(C)CC(=O)C(C=Nc2ccc3c(c2)OCO3)=C(O)C1	13.2	131.8*	-11.4	0.9	-34.8	113.8
Cc1nn(-c2ccccc2)c(C)c1/C=N/NC(=O)c1cccs1	43.9	139.6*	10.5	0.6	-44.3	91.9
COc1ccc(Nc2nc(C)c3ccccc3n2)cc1	22.7	134.1*	5.4	0.8	-37.5	99.5
CCn1c(CSc2ncccn2)nnc1SCC(=O)N1CCCCC1	-8.1	99.3	3.7	1.1	-0.9	100.7
C=CCn1c(=N)n(CC(=O)c2ccc(Br)s2)c2ccccc21	-2.9	93.4	-7.9	1	7.4	108.9
Cc1ccc(/C=N\Nc2nc3ccc(Cl)cc3[nH]2)o1	26.5	136.3*	12.2	0.7	-40.2	95.1
CCN=c1scc(C)n1/N=C/c1ccsc1	5.5	150.1*	6.2	0.9	-55.4	95.4
CCc1cc(=O)[nH]c(-n2[nH]c(-c3ccccc3)cc2=O)n1	-2.9	98.3	4.6	1	1.6	97.9
Cc1nnc(SCc2ccccc2CSc2nnc(C)s2)s1	-6.5	87.3	2.0	1.1	12.3	99.4
Cc1cc(C)nc(SCSc2nc(C)cc(C)n2)n1	1.2	94.9	3.4	1	3.8	100.8
Cc1onc(-c2c(F)cccc2Cl)c1C(=O)Nc1cccc(S(=O)(=O)NCc2ccco2)c1	-9.7	89.8	20.4	1.1	9.5	85.0
c1ccc2c(c1)CC/C2=N/Nc1nc2ccccc2[nH]1	43.2	137.4*	18.2	0.6	-40.3	87.1
